HEK293 NFkB inh = inhibitors of the PMA/ionomycin-induced NF-kB reporter in HEK293 cells; HEK-293 NF-kB luciferase reporter, luminescence; inhibition, % at 3 µM; 62,000 compounds, 0.21% hits;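 active means inhibition above the mean of all tested compounds plus 3 SD, cut at about 40% in these data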
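Signal: luciferase luminescence; Material: HEK-293 cells with stable firefly luciferase reporter driven by four HIV NF-kB elements; Probe or stimulus: PMA with ionomycin; Replication: tested once; Times: 1 h compound pretreatment, then 16 h stimulation at 37 °C, 5% CO2; Benchmarks: DMSO and 10 µM reference inhibitor; Evaluation: per-plate % inhibition versus controls.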
JNK3 inh = blocks human JNK3 kinase activity; P53779; purified JNK3 kinase activity, HTS; inhibition, % at 8 µM; 60,000 compounds, 0.61% hits; in the data active means inhibition above about 17%
RORA act = activates the human nuclear receptor RORA. P35398. CHO-K1 Gal4-RORA LBD luciferase reporter, luminescence; percent increase over mock-subtracted basal signal. activation, % at 10 µM. 65,000 compounds, 1.5% hits;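 active means activation above the mean of all tested compounds plus 3 SD, cut at about 49% in these data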
Target sequence (P35398 whole entry, looked up, the tested form may be a part): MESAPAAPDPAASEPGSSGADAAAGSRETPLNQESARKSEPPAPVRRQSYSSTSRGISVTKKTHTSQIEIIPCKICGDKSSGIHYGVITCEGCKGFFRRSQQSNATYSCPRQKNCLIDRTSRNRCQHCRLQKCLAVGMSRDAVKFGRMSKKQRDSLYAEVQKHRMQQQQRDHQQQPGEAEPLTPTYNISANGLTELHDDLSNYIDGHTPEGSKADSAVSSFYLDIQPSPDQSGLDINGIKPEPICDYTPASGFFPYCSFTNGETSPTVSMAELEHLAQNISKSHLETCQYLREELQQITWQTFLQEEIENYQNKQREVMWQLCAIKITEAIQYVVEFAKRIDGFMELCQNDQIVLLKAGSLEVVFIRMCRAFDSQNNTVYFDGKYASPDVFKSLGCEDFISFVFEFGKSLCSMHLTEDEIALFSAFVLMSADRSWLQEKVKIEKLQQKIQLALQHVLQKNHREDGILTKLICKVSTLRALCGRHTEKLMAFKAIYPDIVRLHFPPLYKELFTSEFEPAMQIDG
SF-1 act = activators of human nuclear receptor SF-1; activation, % at 10 µM; CHO-K1 Gal4-SF-1 LBD luciferase reporter; % increase over DMSO SF-1-specific signal; 65,000 compounds, 1.9% hits;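 active means activation above the mean activation of all tested compounds plus 3 SD, cut at about 50% in these data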
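Test system: transient Gal4-SF-1 LBD reporter, CHO-K1; Amount: 4,000 CHO-K1 cells per well; Doses: 10 µM only; Timing: compound exposure 20 h at 37 °C; Signal: luciferase light emission; Read-out basis: percent activation relative to DMSO median and mock-transfected background; Control set: DMSO negative control and −SF1 background wells; Replicates: one test per compound.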
D1 mod = D1 dopamine receptor (human) allosteric modulation; P21728; HEK293 D1, CRE-luciferase, dopamine EC30 potentiation; actives deviate in either direction; B-score at 10 µM; 58,000 compounds, 5.9% hits;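 active means luminescence count or its row- and column-corrected plate score outside the 99.7% band of the plate's sample wells, on either side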
Of the large screens only hits and unclear results are named; the others gave an inactive call. Shown are actives, neighbours in structure and some others; about 7.9% of the full set was active somewhere.

O=C(Nc1cccc(-c2cn3cccnc3n2)c1)c1ccco1	D1 mod -4 (no result: JNK3 inh)
CCOc1ccc(C(=O)Nc2cccc(C)n2)cc1	D1 mod -6.46
CCOC(=O)Cc1csc(NC(=O)c2cccs2)n1	none
COc1ccc(-n2nnnc2Sc2ccc(S(=O)(=O)N3CCOCC3)cn2)cc1	none
C/C(=N\O)c1ccc2c3c([nH]c2c1)CCCC3	RORA act 54.1, SF-1 act 64.1
Cc1nc(SCC(=O)NCc2ccc3c(c2)OCO3)c(C#N)c2c1CCCC2	none
CCOc1ccc(-c2cc(C(=O)N3CCN(c4ccccn4)CC3)c3ccccc3n2)cc1	RORA act 76.0, SF-1 act 90.9
Cc1sc2nc(SCC(=O)c3cc(C)n(CC4CCCO4)c3C)n(C(C)C)c(=O)c2c1C (stereo not given)	D1 mod -2.27
CCCN1C2=NCCN2c2ccccc21	none
Cc1ccc(NC(=O)CS(=O)(=O)c2c[nH]c3ccccc23)c(C)c1	none (no result: JNK3 inh)
CN(C)CCCN(C(=O)c1cccs1)c1nc(-c2ccccc2)cs1	D1 mod -4.75
CC(C)OC(=O)CSc1nnc(-c2ccco2)n1N	D1 mod -3.1
O=C(Nc1nc2c(ccc3ccccc32)s1)c1ccco1	RORA act 59, SF-1 act 63
CS(=O)(=O)N1CCCC(c2nc(-c3ccc(S(=O)(=O)NCc4ccccc4)cc3)no2)C1 (stereo not given)	D1 mod -3.03 (no result: JNK3 inh)
CCCn1c(C)cc(C(=O)COc2ncnc3sccc23)c1C	SF-1 act 53
CCCN1CCN(CCCNC(=O)c2cc3c(=O)n(C)c4ccccc4c3n2C)CC1	none
CCSc1ccc2nnc(-c3ccc(F)cc3)n2n1	none
Cc1occc1C(=O)Nc1ccc2ccccc2c1	RORA act 120
Nc1cc(C2CCCC2)nn1-c1ccccc1	RORA act 61.6 (no result: JNK3 inh)
O=C(CCNC(=O)c1ccc(Br)o1)NCc1ccccn1	none
CC(C)Oc1ccc(Cc2c(O)nc(NCCCN(C)C)[nH]c2=O)cc1	none (no result: HEK293 NFkB inh)
Cc1cc(C)n(-c2nc3c(c(=O)[nH]c(=O)n3C)n2CC(O)COc2ccccc2C)n1 (stereo not given)	none
CCn1c(SCC(=O)c2ccc(OC)cc2)nnc1C(C)NC(=O)c1ccc(OC)cc1 (stereo not given)	none
CCN1CCN(c2cc(C)c3cc(NC(=O)c4ccc5c(c4)OCO5)ccc3n2)CC1	D1 mod -4.97
COc1cccc(S(=O)(=O)Nc2ccc(C(=O)N3CCOCC3)cc2)c1	none
Nc1nonc1-c1noc(CCCCCN2C(=O)c3ccccc3C2=O)n1	none
C=C(C)CSc1nncn1/N=C/c1ccc(OC)cc1	RORA act 49, SF-1 act 55
O=C(Nc1cccc(-c2cn3cccnc3n2)c1)c1ccc(Br)o1	none (no result: JNK3 inh)
CC(=NCCCn1ccnc1)C1=C(O)c2ccccc2C1=O	JNK3 inh 29.2
CCOC(=O)N1CCC2(CC1)C(C#N)=C(N)Oc1n[nH]c(CSc3ccc(C)cc3)c12	D1 mod -4.59
O=c1[nH]c2ccccc2c2nc3ccccn3c12	JNK3 inh 47.4, SF-1 act 64.9
C=CCNC(=O)c1cc(-c2ccc(Br)cc2)on1	RORA act 61.1
O=C(NCC1CC1)C1CCCN(S(=O)(=O)c2ccc(-n3cnnn3)cc2)C1 (stereo not given)	none (no result: D1 mod)
O=C(Nn1c(C2CC2)nc2ccccc2c1=O)c1ccco1	none
COc1ccc(N2CCN(Cc3nc4c(c(=O)[nH]c(=O)n4C)n3CC(C)=O)CC2)cc1	none
COc1cc(NC(=O)C(C)C)ccc1NC(=O)c1ccco1	SF-1 act 54
Cc1cc(OCCSc2nnc(-c3cccs3)n2C)ccc1Cl	none
Cn1c(SCc2ccccc2Cl)nnc1-c1cnccn1	RORA act 51.5, SF-1 act 56.1 (no result: JNK3 inh)
Cc1ccn2cc(C(=O)Nc3ccccc3N3CCOCC3)nc2c1	RORA act 55
Clc1ccccc1Nc1c2c(nc3ncnn13)CCC2	none
Nc1c(C(=O)Nc2ccc3c(c2)OCCO3)nnn1CCc1ccccc1	RORA act 141.9, SF-1 act 92.4
COc1ccccc1N1CCN(CC(O)COc2c(OC)cccc2OC)CC1 (stereo not given)	D1 mod -4.6
Cc1cnc(-c2nnc(N(C)C(=O)c3cnccn3)s2)cn1	none
CCCc1nc(SCC(N)=O)[nH]c(=O)c1CC	D1 mod -2.8 (no result: JNK3 inh)
O=C(Nc1ccc(CN2CCOCC2)cc1)c1cc2ccccc2o1	SF-1 act 86, D1 mod -4.9
CCC(=O)Nc1ccc(NC(=O)c2cc3ccccc3o2)cc1	none
CC(C)OC(=O)CSc1nnnn1-c1ccc2c(c1)OCCO2	RORA act 54.1, SF-1 act 69.0
CCN(CC)c1ccc(NC(=O)C2CCCN(S(=O)(=O)c3cnc[nH]3)C2)c(C)c1 (stereo not given)	none
CCn1c(CNC(=O)c2cccc(C)c2)nc2ccccc21	none
COCC(=O)Nc1nc(-c2ccccc2)ns1	none
O=C(c1cc(-c2ccc(Cl)c(Cl)c2)on1)N1CCN(c2ccccc2)CC1	none
COc1cccc(-c2nnn(CC(=O)O)n2)c1	none
Nc1nc(-c2ccccc2)cc(-c2ccccc2O)n1	JNK3 inh 34.8, RORA act 49.2
O=C(O)c1cn(-c2ccccc2)nc1-c1ccncc1	none (no result: D1 mod)
Cc1oc(-c2ccc(Cl)cc2)nc1CN1CCC(C(=O)NCc2ccco2)CC1	D1 mod -3.17
CCC(C)c1ccc(NC(=O)c2cccnc2)cc1 (stereo not given)	RORA act 93.3, SF-1 act 112.3 (no result: D1 mod)
O=C(O)C1C2C=CC(O2)C1C(=O)NCCCn1ccnc1 (stereo not given)	none
O=C(O)c1ccc2c(c1)[C@@H]1C=CC[C@@H]1[C@H](c1ccccn1)N2	D1 mod -3.77
O=C(COC(=O)c1ccccn1)NCCCc1ccccc1	none
CN(C)c1ccc(-n2cc3c(=O)n(C)c(=O)n(C)c3c2)cc1	RORA act 48.7
CCOc1ccc(NC(=O)c2cccc(-n3cnnn3)c2)cc1	none (no result: JNK3 inh)
COc1ccc(-n2ncc3c(NCc4ccc5c(c4)OCO5)ncnc32)cc1	none
CC(=O)c1ccc(N2CCN(C(=O)C3CCN(S(=O)(=O)Cc4ccccc4)CC3)CC2)cc1	none
COc1cccc(C2=N/C(=C\N(C)C)C(=O)O2)c1	RORA act 71.0
CNc1sc(C(=O)c2cccs2)c(N)c1-c1nc2ccccc2s1	SF-1 act 79.3
C/C(Cl)=C\Cn1c(NCCc2ccccc2)nc2c1c(=O)n(C)c(=O)n2C	D1 mod -3.12
COC(=O)c1ccc(NC(=O)Cc2ccccc2)cc1	SF-1 act 71 (no result: D1 mod)
COC(=O)c1c(NC(=O)c2nc3ccccc3s2)sc2c1CCN(C(C)=O)C2	none
Cc1ccc(SCc2[nH]nc3c2C2(CCSCC2)C(C#N)=C(N)O3)cc1	none (no result: D1 mod)
O=C(NC1CC1)c1ccc(-c2nc3ccccc3s2)s1	D1 mod -6
Cc1ccc(-c2cc3c(nn2)-c2ccccc2C3=O)cc1	HEK293 NFkB inh 62.5, D1 mod -5.67
CC(C)n1c(SCC(N)=O)nc2c1c(=O)n(C)c(=O)n2C	none
Cn1c(C(=O)N2CCN(c3ccc(Cl)cc3)CC2)cc2c(=O)n(C)c3ccccc3c21	none
O=C(Cc1cccs1)N1CCN(c2ccccn2)CC1	D1 mod -4.52
Clc1ccccc1OCc1nnc(-c2ccccc2Br)o1	RORA act 83, SF-1 act 94
O=C(O)CCc1nn2cc(-c3ccccc3)nc2[nH]c1=O	none (no result: HEK293 NFkB inh, D1 mod)
CCc1ccccc1NC(=O)c1cnccn1	none
Cc1ccc(-c2nc3ccccc3[nH]2)cc1NC(=O)c1ccco1	none

Screens as filed in PubChem BioAssay.
